In ChEMBL document CHEMBL4825737, “Design, synthesis, and biological evaluation of novel 6-(pyridin-3-yl) quinazolin-4(3H)-one derivatives as potential anticancer agents via PI3K inhibition” (Bioorg Med Chem, 2021):
Values belong to the compound of their own block, whether it stands above or below them. Activity calls are given as the source filed them. The calls are words filed in the database; no cut-off is given here.

Tests used:
[1] = Antiproliferative activity against human LM3 cells assessed as reduction in cell viability measured after 72 hrs by flow cytometry analysis; type: functional, cell-based; conditions: GILM3, 72 h
Method in brief: (§1)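 Cells in RPMI 1640 with 10% FBS and penicillin/streptomycin/amphotericin B, seeded at 2.5–3 × 10⁴ per well. Grown adherent in fresh medium for 24 h, then exposed to a range of compound concentrations for 72 h. Living cell numbers counted by flow cytometry; IC50 calculated. Mean ± SD from three experiments.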

[2] = tested on: HCC827; assay: Antiproliferative activity against human HCC827 cells assessed as reduction in cell viability measured after 72 hrs by flow cytometry analysis; type: functional, cell-based; conditions: HCC827, 72 h; method in brief: as §1
[3] = tested on: HEL; assay: Antiproliferative activity against human HEL cells assessed as reduction in cell viability measured after 72 hrs by flow cytometry analysis; type: functional, cell-based; method in brief: as §1
[4] = tested on: SH-SY5Y; assay: Antiproliferative activity against human SH-SY5Y assessed as reduction in cell viability measured after 72 hrs by flow cytometry analysis; type: functional, cell-based; method in brief: as §1
[5] = tested on: HCC827; assay: Induction of apoptosis in human HCC827 cells assessed as necrotic cells at 2 uM incubated for 48 hrs by annexin V-FITC and propidium iodide staining based flow cytometry analysis (reference value: 2.57%); type: functional
[6] = tested on: HCC827; assay: Induction of apoptosis in human HCC827 cells assessed as downregulation of Bcl-2 by Western blot analysis; type: functional, cell-based
Method in brief: (§2)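 HCC827 cells treated with a range of compound concentrations. Western blot for mitochondrial apoptosis proteins with GAPDH as loading control. Bands quantified by densitometry; mean ± SD, n = 3, compared with vehicle control.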

[7] = tested on: HCC827; assay: Induction of cell cycle arrest in human HCC827 cells assessed as accumulation at G2 phase incubated for 24 hrs by […]PI assay; type: functional, cell-based; conditions: dose 1-4 µM
Method in brief: (§3)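 HCC827 cells held 12 h in medium without FBS, then treated for 24 h. Fixed overnight in 70% ethanol and stained with propidium iodide plus RNase for 30 min in the dark at room temperature. Cell cycle distribution read by flow cytometry.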

[8] = tested on: HCC827; assay: Induction of apoptosis in human HCC827 cells assessed as reduction in CHK1 expression at 1 to 4 uM incubated for 24 hrs by Western blot analysis; type: functional, cell-based; conditions: dose 1-4 µM
Method in brief: (§4)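 HCC827 cells treated with a range of compound concentrations for 24 h. Western blot for G2/M-associated proteins with GAPDH as loading control. Bands quantified by densitometry; mean ± SD, n = 3, compared with control.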

[9] = tested on: HCC827; assay: Inhibition of PI3K signalling in human HCC827 cells assessed as decrease in phosphorylation of Akt at Ser473 at 1 to 4 uM incubated for 24 hrs by Western blot analysis; type: cell-based; conditions: dose 1-4 µM
Method in brief: (§5)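 HCC827 cells treated with different compound concentrations for 24 h. Phospho-protein levels measured by Western blot. Mean ± SD from three parallel experiments, compared with DMSO control.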

[10] = tested on: HCC827; assay: Induction of apoptosis in human HCC827 cells assessed as reduction in c-Myc expression at 1 to 4 uM incubated for 24 hrs by Western blot analysis; type: functional, cell-based; conditions: dose 1-4 µM; method in brief: as §4
[11] = tested on: HCC827; assay: Induction of apoptosis in human HCC827 cells assessed as reduction in p-CHK1 expression at 1 to 4 uM incubated for 24 hrs by Western blot analysis; type: functional, cell-based; conditions: dose 1-4 µM; method in brief: as §4
[12] = tested on: HCC827; assay: Induction of apoptosis in human HCC827 cells assessed as early apoptotic cells at 1 uM incubated for 48 hrs by annexin V-FITC and propidium iodide staining based flow cytometry analysis (reference value: 2.69%); type: functional
[13] = tested on: HCC827; assay: Inhibition of PI3K signalling in human HCC827 cells assessed as decrease in phosphorylation of mTOR at Ser2448 at 1 to 4 uM incubated for 24 hrs by Western blot analysis; type: cell-based; conditions: dose 1-4 µM; method in brief: as §5
[14] = tested on: HCC827; assay: Induction of apoptosis in human HCC827 cells assessed as early apoptotic cells at 4 uM incubated for 48 hrs by annexin V-FITC and propidium iodide staining based flow cytometry analysis (reference value: 2.69%); type: functional
[15] = tested on: HCC827; assay: Inhibition of PI3K signalling in human HCC827 cells assessed as decrease in phosphorylation of GSKbeta at Ser9 at 1 to 4 uM incubated for 24 hrs by Western blot analysis; type: cell-based; conditions: dose 1-4 µM; method in brief: as §5
[16] = tested on: HCC827; assay: Induction of apoptosis in human HCC827 cells assessed as late apoptotic cells at 2 uM incubated for 48 hrs by annexin V-FITC and propidium iodide staining based flow cytometry analysis (reference value: 0.56%); type: functional
[17] = tested on: HCC827; assay: Induction of apoptosis in human HCC827 cells assessed as reduction in Cyclin-B1 expression at 1 to 4 uM incubated for 24 hrs by Western blot analysis; type: functional, cell-based; conditions: dose 1-4 µM; method in brief: as §4
[18] = tested on: HCC827; assay: Induction of apoptosis in human HCC827 cells assessed as early apoptotic cells at 2 uM incubated for 48 hrs by annexin V-FITC and propidium iodide staining based flow cytometry analysis (reference value: 2.69%); type: functional
[19] = tested on: HCC827; assay: Induction of apoptosis in human HCC827 cells assessed as late apoptotic cells at 4 uM incubated for 48 hrs by annexin V-FITC and propidium iodide staining based flow cytometry analysis (reference value: 0.56%); type: functional
[20] = tested on: HCC827; assay: Induction of apoptosis in human HCC827 cells assessed as necrotic cells at 4 uM incubated for 48 hrs by annexin V-FITC and propidium iodide staining based flow cytometry analysis (reference value: 2.57%); type: functional
[21] = tested on: HCC827; assay: Induction of cell cycle arrest in human HCC827 cells assessed as decrease in G1 phase incubated for 24 hrs by […]PI assay; type: functional, cell-based; conditions: dose 1-4 µM; method in brief: as §3
[22] = tested on: HCC827; assay: Induction of apoptosis in human HCC827 cells assessed as late apoptotic cells at 1 uM incubated for 48 hrs by annexin V-FITC and propidium iodide staining based flow cytometry analysis (reference value: 0.56%); type: functional
[23] = tested on: L02; assay: Antiproliferative activity against human HL7702 cells assessed as reduction in cell viability measured after 72 hrs by flow cytometry analysis; type: functional, cell-based; conditions: L02, 72 h; method in brief: as §1
[24] = tested on: HCC827; assay: Induction of apoptosis in human HCC827 cells assessed as viable cells at 4 uM incubated for 48 hrs by annexin V-FITC and propidium iodide staining based flow cytometry analysis (reference value: 94.16%); type: functional; conditions: read-out: Activity
[25] = tested on: HCC827; assay: Induction of apoptosis in human HCC827 cells assessed as necrotic cells at 1 uM incubated for 48 hrs by annexin V-FITC and propidium iodide staining based flow cytometry analysis (reference value: 2.57%); type: functional
[26] = tested on: HCC827; assay: Induction of apoptosis in human HCC827 cells assessed as viable cells at 1 uM incubated for 48 hrs by annexin V-FITC and propidium iodide staining based flow cytometry analysis (reference value: 94.16%); type: functional; conditions: read-out: Activity
[27] = tested on: HCC827; assay: Induction of apoptosis in human HCC827 cells assessed as upregulation of cleaved-caspase 9 by Western blot analysis; type: functional, cell-based; method in brief: as §2
[28] = tested on: HCC827; assay: Induction of apoptosis in human HCC827 cells assessed as viable cells at 2 uM incubated for 48 hrs by annexin V-FITC and propidium iodide staining based flow cytometry analysis (reference value: 94.16%); type: functional; conditions: read-out: Activity
[29] = Inhibition of PI3K in human HCC827 cells assessed as decrease in phosphorylation incubated for 24 hrs by cell PI3 kinase activity photometric assay; type: cell-based; conditions: HCC827, 24 h
Method in brief: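 Human NSCLC HCC827 cells grown in RPMI 1640 with 10% FBS and antibiotics-antimycotics, exposed to a range of concentrations for 24 h. Cells washed with Reagent A, lysed with Reagent B, protein measured by Bradford, then 100 μg lysate protein per group used in a cell PI3K assay kit for kinase activity. IC50 given as mean ± SD of three separate experiments.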

[30] = tested on: HCC827; assay: Induction of apoptosis in human HCC827 cells assessed as upregulation of cleaved-PRAP by Western blot analysis; type: functional, cell-based; method in brief: as §2
[31] = tested on: HCC827; assay: Induction of apoptosis in human HCC827 cells assessed as upregulation of Bax by Western blot analysis; type: functional, cell-based; method in brief: as §2

SMILES: O=C(c1ccccc1)N(C(=O)c1ccccc1)c1ccc(-c2ccc3ncn(Cc4ccccc4)c(=O)c3c2)cn1
Activity [5]: 6.66%
Activity [6]: Active
IC50 [1]: 2.65 µM
Activity [7]: Dose-Dependent Effect
Activity [8]: Active
inhibition [9]: Active
Activity [10]: Active
Activity [11]: Active
Activity [12]: 11.77%
inhibition [13]: Active
Activity [14]: 27.87%
inhibition [15]: Active
Activity [16]: 15.63%
Activity [17]: Active
Activity [18]: 19.16%
Activity [19]: 11.28%
Activity [20]: 6.05%
Activity [21]: Dose-Dependent Effect
Activity [22]: 13.57%
IC50 [23]: 8.66 µM
viability at 4 µM [24]: 54.8%
IC50 [2]: 1.12 µM
Activity [25]: 6.47%
viability at 1 µM [26]: 68.2%
Activity [27]: Dose-Dependent Effect
viability at 2 µM [28]: 58.5%
IC50 [29]: 0.072 µM
Activity [30]: Dose-Dependent Effect
Activity [31]: Dose-Dependent Effect
IC50 [3]: 2.01 µM
IC50 [4]: 2.13 µM

SMILES: COCC(=O)Nc1ccc(-c2ccc3ncn(Cc4ccccc4)c(=O)c3c2)cn1
IC50 [1]: > 40 µM
IC50 [2]: > 40 µM
IC50 [3]: > 40 µM
IC50 [4]: > 40 µM

SMILES: CCCCC(=O)Nc1ccc(-c2ccc3ncn(Cc4ccc5c(c4)OCO5)c(=O)c3c2)cn1
IC50 [1]: > 40 µM
IC50 [2]: > 40 µM
IC50 [3]: > 40 µM
IC50 [4]: > 40 µM

SMILES: CC(C)(C)C(=O)Nc1ccc(-c2ccc3ncn(Cc4ccccc4)c(=O)c3c2)cn1
IC50 [1]: > 40 µM
IC50 [2]: > 40 µM
IC50 [3]: > 40 µM
IC50 [4]: > 40 µM

SMILES: CCCCC(=O)Nc1ccc(-c2ccc3ncn(Cc4ccc(C)cc4)c(=O)c3c2)cn1
IC50 [1]: > 40 µM
IC50 [2]: 32.2 µM
IC50 [3]: 18.8 µM
IC50 [4]: 35.4 µM

Continued, in another order:

IC50 [2]: > 40 µM
IC50 [4]: > 40 µM
SMILES: CC(C)(C)C(=O)Nc1ccc(-c2ccc3ncn(Cc4ccc5c(c4)OCO5)c(=O)c3c2)cn1
IC50 [1]: > 40 µM
IC50 [3]: > 40 µM

IC50 [2]: 29.2 µM
IC50 [4]: > 40 µM
SMILES: Cc1ccc(Cn2cnc3ccc(-c4ccc(N(C(=O)c5ccccc5)C(=O)c5ccccc5)nc4)cc3c2=O)cc1
IC50 [1]: > 40 µM
IC50 [3]: > 40 µM

IC50 [2]: > 40 µM
IC50 [4]: > 40 µM
SMILES: CCCCC(=O)Nc1ccc(-c2ccc3ncn(Cc4ccccc4)c(=O)c3c2)cn1
IC50 [1]: > 40 µM
IC50 [3]: > 40 µM
